Tests used:
Type in all cases: functional, cell-based
MCF7 [1] = experiment: Inhibitory concentration against human breast cancer MCF-7 cell lines
Method in brief: (§1)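 MTS assay. Cells (2000-10 000) seeded in RPMI-1640 and grown 24 h, then exposed to various concentrations for 72 h at 37 °C under 5% CO₂. MTS (2 mg/ml) with PMS (25 µM) added for 3 h at 37 °C, and formazan read at 490 nm. IC50 taken from dose-response curves of % growth vs untreated control.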

SW-620 = experiment: Inhibitory concentration against human colorectal carcinoma SW620 cell lines; method in brief: as §1
K562 = experiment: Inhibitory concentration against human leukemia K562 cell lines; method in brief: as §1
HT-29 = experiment: Inhibitory concentration against human colorectal carcinoma HT-29 cell lines; method in brief: as §1
MCF7 [2] = experiment: Inhibitory concentration against human Breast cancer MCF-7 cell lines; method in brief: as §1

| SMILES | IC50 (MCF7 [1]) | IC50 (SW-620) | IC50 (K562) | IC50 (HT-29) | IC50 (MCF7 [2]) |
| --- | --- | --- | --- | --- | --- |
| COC1=C2C[C@@H](C)C[C@H](OC)[C@H](O)[C@@H](C)/C=C(\C)[C@H](OC(N)=O)[C@@H](OC)/C=C\C=C(/C)C(=O)NC(=CC1=O)C2=O [GELDANAMYCIN] | 0.0065 µM | 0.0062 µM | 0.0221 µM | 0.0245 µM |  |
| COC1/C=C\C=C(/C)C(=O)NC2=CC(=O)C(NCCCCCO[C@@H]3O[C@@H](CO)[C@H](O)[C@H](O)[C@@H]3O)=C(C[C@@H](C)C[C@H](OC)[C@H](O)C(C)/C=C(\C)[C@@H]1OC(N)=O)C2=O (stereo partly drawn) |  | > 13 µM | > 19 µM | > 13 µM | > 17 µM |
| COC1/C=C\C=C(/C)C(=O)NC2=CC(=O)C(NCCO[C@@H]3O[C@@H](CO)[C@@H](O[C@@H]4O[C@@H](CO)[C@H](O)[C@H](O)[C@@H]4O)[C@H](O)[C@@H]3O)=C(C[C@@H](C)C[C@H](OC)[C@H](O)C(C)/C=C(\C)[C@@H]1OC(N)=O)C2=O (stereo partly drawn) |  | > 20 µM | > 25 µM | > 25 µM | > 22 µM |
| COC1/C=C\C=C(/C)C(=O)NC2=CC(=O)C(NCCOCCO[C@@H]3O[C@@H](CO)[C@H](O)[C@H](O)[C@@H]3O)=C(C[C@@H](C)C[C@H](OC)[C@H](O)C(C)/C=C(\C)[C@@H]1OC(N)=O)C2=O (stereo partly drawn) |  | > 11 µM | > 15 µM | > 13 µM | > 22 µM |

Continued, values first:

| IC50 (MCF7 [1]) | IC50 (SW-620) | IC50 (K562) | IC50 (HT-29) | IC50 (MCF7 [2]) | SMILES |
| --- | --- | --- | --- | --- | --- |
|  | > 14 µM | > 14 µM | > 6 µM | > 12 µM | COC1/C=C\C=C(/C)C(=O)NC2=CC(=O)C(NCCCO[C@@H]3O[C@@H](CO)[C@H](O)[C@H](O)[C@@H]3O)=C(C[C@@H](C)C[C@H](OC)[C@H](O)C(C)/C=C(\C)[C@@H]1OC(N)=O)C2=O (stereo partly drawn) |
|  | 0.0702 µM | 0.381 µM | 0.105 µM | 0.754 µM | COC1/C=C\C=C(/C)C(=O)NC2=CC(=O)C(NCCO[C@@H]3O[C@@H](CO)[C@@H](O)[C@H](O)[C@@H]3O)=C(C[C@@H](C)C[C@H](OC)[C@H](O)C(C)/C=C(\C)[C@@H]1OC(N)=O)C2=O (stereo partly drawn) |
|  | > 8 µM | > 23 µM | > 14 µM | > 25 µM | COC1/C=C\C=C(/C)C(=O)NC2=CC(=O)C(NCCO[C@@H]3O[C@@H](CO)[C@H](O)[C@H](O)[C@@H]3O)=C(C[C@@H](C)C[C@H](OC)[C@H](O)C(C)/C=C(\C)[C@@H]1OC(N)=O)C2=O (stereo partly drawn) |

Source: ChEMBL document CHEMBL1145179, “Synthesis and enzyme-specific activation of carbohydrate-geldanamycin conjugates with potent anticancer activity” (J Med Chem, 2005)
